Assay results: ChEMBL document CHEMBL1833943, “Synthesis and structure-activity relationships of varied ether linker analogues of the antitubercular drug (6S)-2-nitro-6-{[4-(trifluoromethoxy)benzyl]oxy}-6,7-dihydro-5h-imidazo[2,1-b][1,3]oxazine (PA-824)” (J Med Chem, 2011)
Converted amounts (≈) assume the structure as drawn.

Key:
[1] = tested on: Mycobacterium tuberculosis; assay: Antituberculosis activity against Mycobacterium tuberculosis H37Rv under anaerobic conditions by fluorescence based low-oxygen-recovery assay; format: functional
[2] = tested on: Mycobacterium tuberculosis; assay: Antituberculosis activity against Mycobacterium tuberculosis H37Rv under aerobic conditions by microplate alamar blue assay; format: functional
[3] = Aqueous solubility of the compound in water at pH 7 by HPLC analysis; format: physicochemical
How it was run: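 Solubility measured in water at pH 7 and 20 °C, quantified by HPLC.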

| Structure (SMILES) | MIC [1] | MIC [2] | solubility [3] |
| --- | --- | --- | --- |
| O=[N+]([O-])c1cn2c(n1)OC[C@@H](OCC#Cc1ccc(-c3ccc(C(F)(F)F)cc3)cc1)C2 | 0.86 µM (≈ 0.381 µg/mL) | 0.22 µM (≈ 0.0975 µg/mL) |  |
| O=[N+]([O-])c1cn2c(n1)OC[C@@H](Oc1ccc(C(F)(F)F)cn1)C2 | 16 µM (≈ 5.28 µg/mL) | 2.9 µM (≈ 0.958 µg/mL) |  |
| O=[N+]([O-])c1cn2c(n1)OC[C@@H](OCCCc1ccc(OCc3ccccc3)cc1)C2 | 3.7 µM (≈ 1.51 µg/mL) | 0.5 µM (≈ 0.205 µg/mL) | 3.8 µg/mL (≈ 9.28 µM) |
| O=[N+]([O-])c1cn2c(n1)OC[C@@H](OCCOc1ccc(OCc3ccccc3)cc1)C2 | 5.5 µM (≈ 2.26 µg/mL) | 0.085 µM (≈ 0.035 µg/mL) | 1.7 µg/mL (≈ 4.13 µM) |
| O=[N+]([O-])c1cn2c(n1)OC[C@@H](OCCCc1ccc(-c3ccc(F)cc3)cc1)C2 | 0.92 µM (≈ 0.366 µg/mL) | 0.045 µM (≈ 0.0179 µg/mL) |  |
| O=[N+]([O-])c1cn2c(n1)OC[C@@H](OCCCc1ccc(-c3ccc(C(F)(F)F)nc3)cc1)C2 | 1.9 µM (≈ 0.852 µg/mL) | 0.07 µM (≈ 0.0314 µg/mL) |  |
| O=[N+]([O-])c1cn2c(n1)OC[C@@H](OCCCc1ccc(-c3ccc(C(F)(F)F)cn3)cc1)C2 | 3 µM (≈ 1.35 µg/mL) | 0.055 µM (≈ 0.0247 µg/mL) |  |
| O=[N+]([O-])c1cn2c(n1)OC[C@@H](OCCOc1ccc(-c3ccc(F)cc3)cc1)C2 | 3.4 µM (≈ 1.36 µg/mL) | 0.04 µM (≈ 0.016 µg/mL) |  |
| O=[N+]([O-])c1cn2c(n1)OC[C@@H](OCCOc1ccc(-c3ccc(C(F)(F)F)cc3)cc1)C2 | 104 µM (≈ 46.7 µg/mL) | 0.04 µM (≈ 0.018 µg/mL) |  |
| O=[N+]([O-])c1cn2c(n1)OC[C@@H](OCCOc1ccc(-c3ccc(C(F)(F)F)nc3)cc1)C2 | 4.1 µM (≈ 1.85 µg/mL) | 0.025 µM (≈ 0.0113 µg/mL) |  |
| O=[N+]([O-])c1cn2c(n1)OC[C@@H](OCCOc1ccc(-c3ccc(F)cc3)cn1)C2 | 2.4 µM (≈ 0.961 µg/mL) | 0.02 µM (≈ 0.00801 µg/mL) |  |
| O=[N+]([O-])c1cn2c(n1)OC[C@@H](OCCOc1ccc(-c3ccc(C(F)(F)F)cc3)cn1)C2 | 3 µM (≈ 1.35 µg/mL) | 0.02 µM (≈ 0.00901 µg/mL) |  |
| O=[N+]([O-])c1cn2c(n1)OC[C@@H](OCCOc1ccc(-c3ccc(C(F)(F)F)nc3)cn1)C2 | 10 µM (≈ 4.51 µg/mL) | 0.22 µM (≈ 0.0993 µg/mL) |  |
| O=[N+]([O-])c1cn2c(n1)OC[C@@H](OCCOc1ncc(-c3ccc(F)cc3)cn1)C2 | 13 µM (≈ 5.22 µg/mL) | 0.13 µM (≈ 0.0522 µg/mL) |  |
| O=[N+]([O-])c1cn2c(n1)OC[C@@H](OCCOc1ncc(-c3ccc(C(F)(F)F)cc3)cn1)C2 | 5.4 µM (≈ 2.44 µg/mL) | 0.12 µM (≈ 0.0542 µg/mL) |  |
| O=[N+]([O-])c1cn2c(n1)OC[C@@H](OCCOc1ncc(-c3ccc(C(F)(F)F)nc3)cn1)C2 | 56 µM (≈ 25.3 µg/mL) | 0.63 µM (≈ 0.285 µg/mL) |  |
| O=[N+]([O-])c1cn2c(n1)OC[C@@H](OC/C=C/c1ccc(-c3ccc(F)cc3)cc1)C2 | 3.1 µM (≈ 1.23 µg/mL) | 0.09 µM (≈ 0.0356 µg/mL) |  |

| Structure (SMILES) | MIC [1] | MIC [2] | solubility [3] |
| --- | --- | --- | --- |
| O=[N+]([O-])c1cn2c(n1)OC[C@@H](OC/C=C/c1ccc(-c3ccc(C(F)(F)F)cc3)cc1)C2 | 43 µM (≈ 19.2 µg/mL) | 0.045 µM (≈ 0.02 µg/mL) |  |
| O=[N+]([O-])c1cn2c(n1)OC[C@@H](OC/C=C/c1ccc(-c3ccc(C(F)(F)F)nc3)cc1)C2 | 15 µM (≈ 6.7 µg/mL) | 0.02 µM (≈ 0.00893 µg/mL) |  |
| O=[N+]([O-])c1cn2c(n1)OC[C@@H](OC/C=C/c1ccc(-c3ccc(OC(F)F)cc3)cc1)C2 | 4.3 µM (≈ 1.91 µg/mL) | 0.08 µM (≈ 0.0355 µg/mL) |  |
| O=[N+]([O-])c1cn2c(n1)OC[C@@H](OCC#Cc1ccc(-c3ccc(F)cc3)cc1)C2 | 2.7 µM (≈ 1.06 µg/mL) | 0.035 µM (≈ 0.0138 µg/mL) |  |
| O=[N+]([O-])c1cn2c(n1)OC[C@@H](OCC#Cc1ccc(-c3ccc(OC(F)F)cc3)cc1)C2 | 1.8 µM (≈ 0.795 µg/mL) | 0.14 µM (≈ 0.0618 µg/mL) |  |
| O=[N+]([O-])c1cn2c(n1)OC[C@@H](OCC#Cc1cccc(-c3ccc(F)cc3)c1)C2 | 0.88 µM (≈ 0.346 µg/mL) | 0.04 µM (≈ 0.0157 µg/mL) |  |
| O=[N+]([O-])c1cn2c(n1)OC[C@@H](OCC#Cc1cccc(-c3ccc(C(F)(F)F)cc3)c1)C2 | 1.3 µM (≈ 0.576 µg/mL) | 0.27 µM (≈ 0.12 µg/mL) |  |
| O=[N+]([O-])c1cn2c(n1)OC[C@@H](OCC#Cc1cccc(-c3ccc(C(F)(F)F)nc3)c1)C2 | 0.96 µM (≈ 0.427 µg/mL) | 0.12 µM (≈ 0.0533 µg/mL) |  |
| O=[N+]([O-])c1cn2c(n1)OC[C@@H](OCC#Cc1cccc(-c3ccc(OC(F)F)cc3)c1)C2 | 1.4 µM (≈ 0.618 µg/mL) | 0.09 µM (≈ 0.0397 µg/mL) |  |
| O=[N+]([O-])c1cn2c(n1)OC[C@@H](OCC#Cc1ccc(-c3ccc(F)cc3)cn1)C2 | 0.85 µM (≈ 0.335 µg/mL) | 0.05 µM (≈ 0.0197 µg/mL) |  |
| O=[N+]([O-])c1cn2c(n1)OC[C@@H](OCC#Cc1ccc(-c3ccc(C(F)(F)F)cc3)cn1)C2 | 0.75 µM (≈ 0.333 µg/mL) | 0.02 µM (≈ 0.00889 µg/mL) |  |
| O=[N+]([O-])c1cn2c(n1)OC[C@@H](OCC#Cc1ccc(-c3ccc(C(F)(F)F)nc3)cn1)C2 | 6.6 µM (≈ 2.94 µg/mL) | 0.44 µM (≈ 0.196 µg/mL) |  |
| O=[N+]([O-])c1cn2c(n1)OC[C@@H](OCC#Cc1ccc(-c3ccc(OC(F)F)cc3)cn1)C2 | 0.44 µM (≈ 0.195 µg/mL) | 0.025 µM (≈ 0.0111 µg/mL) |  |
| O=[N+]([O-])c1cn2c(n1)OC[C@@H](OCC#Cc1ccc(-c3ccc(F)cc3)nc1)C2 | 1 µM (≈ 0.394 µg/mL) | 0.05 µM (≈ 0.0197 µg/mL) |  |
| O=[N+]([O-])c1cn2c(n1)OC[C@@H](OCC#Cc1ccc(-c3ccc(C(F)(F)F)cc3)nc1)C2 | 0.58 µM (≈ 0.258 µg/mL) | 0.07 µM (≈ 0.0311 µg/mL) |  |
| O=[N+]([O-])c1cn2c(n1)OC[C@@H](OCC#Cc1ccc(-c3ccc(C(F)(F)F)nc3)nc1)C2 | 3.7 µM (≈ 1.65 µg/mL) | 0.12 µM (≈ 0.0534 µg/mL) |  |
| O=[N+]([O-])c1cn2c(n1)OC[C@@H](OCC#Cc1ccc(-c3ccc(OC(F)F)cc3)nc1)C2 | 0.61 µM (≈ 0.27 µg/mL) | 0.08 µM (≈ 0.0354 µg/mL) |  |
